Results published in ChEMBL document CHEMBL4825702, “5-Aminonaphthalene derivatives as selective nonnucleoside nuclear receptor binding SET domain-protein 2 (NSD2) inhibitors for the treatment of multiple myeloma” (Eur J Med Chem, 2021).
The source made the active and inactive calls. No cut-off for these calls is given here.

Assays:
KARPAS-422 = experiment: Antiproliferative activity against human KARPAS-422 cells assessed as reduction in cell viability incubated for 6 days by CCK8 assay
[1] = biological target: Histone-lysine N-methyltransferase 2B (Homo sapiens, UniProt Q9UMN6); experiment: Inhibition of MLL4 (unknown origin) using SAM as substrate preincubated for 10 mins followed by substrate addition measured after 4 hrs by HTRF method
How it was run: (§1)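 HTRF assay: inhibitor plus enzyme preincubated 10 min at room temperature, then peptide/SAM mix added and incubated at room temperature. Antibody and SA-XL665 detection mix added for 1 h in subdued light. Emission read at 665 and 620 nm; IC50 from two separate experiments.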

OCI-AML-5 = experiment: Antiproliferative activity against human OCI-AML5 cells assessed as reduction in cell viability incubated for 6 days by CCK8 assay
KMS-11 [2] = experiment: Antiproliferative activity against human KMS-11 cells assessed as reduction in cell viability incubated for 6 days by CCK8 assay; type: functional, cell-based; settings: dose 1-100 µM, time 6.0 day
How it was run: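 Cells seeded in triplicate at 6000–20000 per well and left 24 h, then exposed to increasing concentrations for a further 6 days. Viability read with CCK-8 and growth IC50 derived from the dose–response.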

MV4-11 [3] = experiment: Induction of cell cycle arrest in human MV4-11 cells assessed as G0/G1 phase incubated for 72 hrs by ribonucleaseA/propidium iodide staining based flow cytometry analysis; type: functional
How it was run: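 Cell cycle by PI: cells exposed for 72 h at 5 and 10 µM vs vehicle, washed twice, fixed overnight in pre-cooled 70% ethanol, then stained 45 min at room temperature with ribonuclease A and PI. Acquired on FACSCanto and phase fractions modelled.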

MOLT-4 = experiment: Antiproliferative activity against human MOLT-4 cells assessed as reduction in cell viability incubated for 6 days by CCK8 assay
WSUDLCL2 = experiment: Antiproliferative activity against human WSUDLCL2 cells assessed as reduction in cell viability incubated for 6 days by CCK8 assay
[4] = Inhibition of MET transcriptional activity in human KMS-11 cells assessed as reduction in H3K36 methylation at 10 uM measured after 72 hrs by chip q-PCR analysis
RS4-11 [5] = experiment: Antiproliferative activity against human RS4-11 cells assessed as reduction in cell viability incubated for 6 days by CCK8 assay; settings: RS4-11, 6 days
[6] = biological target: Histone-lysine N-methyltransferase EZH2 (Homo sapiens, UniProt Q15910); experiment: Inhibition of EZH2 (unknown origin) using SAM as substrate preincubated for 10 mins followed by substrate addition measured after 4 hrs by HTRF method
How it was run: as §1

[7] = biological target: Protransforming growth factor alpha (Homo sapiens) (UniProt P01135); experiment: Inhibition of TGFA transcriptional activity in human KMS-11 cells assessed as reduction in H3K36 methylation at 10 uM measured after 72 hrs by chip q-PCR analysis; type: cell-based
How it was run: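 KMS11 cells treated with test agent or DMSO. ChIP with magnetic-bead enzymatic chromatin IP kit using anti-H3K36me2, anti-histone H3 and IgG control antibodies. H3K36me2 quantified by qPCR with primers spanning the promoter regions of TGFA, MET, PAK1 and RRAS2.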

Pfeiffer = experiment: Antiproliferative activity against human Pfeiffer cells assessed as reduction in cell viability incubated for 6 days by CCK8 assay
[8] = MRT in CD-1 mouse at 2 mg/kg, iv measured up to 24 hrs by LC-MS/MS; type: ADME, organism-based; settings: in vivo
How it was run: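 CD-1 mice dosed at 2 mg/kg i.p. or i.v., n = 3 per group. Blood sampled at 0, 0.083, 0.25, 0.5, 1, 2, 4, 6, 8 and 24 h and spun for plasma. Internal standard added, deproteinized with methanol/acetonitrile (1:1), supernatant diluted and analysed by LC/MS/MS.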

Jurkat = experiment: Antiproliferative activity against human Jurkat cells assessed as reduction in cell viability incubated for 6 days by CCK8 assay
RS4-11 [9] = experiment: cells; settings: Homo sapiens, RS4-11, 72 h, read-out: Activity
KMS-11 [10] = experiment: cells; settings: Homo sapiens, KMS-11, 72 h, read-out: Activity
RS4-11 [11] = experiment: Toxicity in SCID mouse xenografted with human RS4-11 cells assessed as body weight LOSS at 25 to 50 mg/kg, ip qd administered consecutively for 21 days; type: functional, organism-based; settings: dose 25-50 mg/kg, time 21.0 day
How it was run: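 Female SCID mice, 4 weeks old, implanted subcutaneously in the flank with 1 × 10⁷ RS4:11 cells in 0.2 mL PBS. At about 100 mm³, groups of n = 8 received 25 or 50 mg/kg or vehicle intraperitoneally once daily for 21 days. Body weight and tumors measured twice weekly.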

[12] = biological target: Histone-lysine N-methyltransferase NSD2 (Homo sapiens, UniProt O96028, E1009K); experiment: Inhibition of NSD2 E1009K mutant (unknown origin) using SAM as substrate preincubated for 10 mins followed by substrate addition measured after 4 hrs by AlphaLISA method
MV4-11 [13] = experiment: cells; settings: Homo sapiens, MV4-11, 72 h, read-out: Activity
KMS-11 [14] = experiment: cells; settings: Homo sapiens, KMS-11, 72 h, read-out: Activity; remark: listed apart in the source
[15] = biological target: Histone-arginine methyltransferase CARM1 (Homo sapiens, UniProt Q86X55); experiment: Inhibition of PRMT4 (unknown origin) using SAM as substrate preincubated for 10 mins followed by substrate addition measured after 4 hrs by AlphaLISA method
OPM-2 = experiment: Antiproliferative activity against human OPM-2 cells assessed as reduction in cell viability incubated for 6 days by CCK8 assay
RS4-11 [16] = experiment: cells; settings: Homo sapiens, RS4-11, 72 h, read-out: Activity; remark: listed apart in the source
[17] = Cmax in CD-1 mouse at 2 mg/kg, ip measured up to 24 hrs by LC-MS/MS; type: ADME, organism-based; set-up: route intraperitoneal, dose 2 mg/kg, time <=24; settings: in vivo
How it was run: (§2)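 CD-1 mice given a single 2 mg/kg dose i.p. or i.v. (n = 3 per group). Blood sampled at 0, 0.083, 0.25, 0.5, 1, 2, 4, 6, 8 and 24 h and centrifuged for plasma, with internal standard added. Plasma deproteinized with methanol/acetonitrile (1:1), supernatant diluted with acetonitrile/water, and compound measured by LC/MS/MS.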

NCI-H929 = experiment: Antiproliferative activity against human NCI-H929 cells assessed as reduction in cell viability incubated for 6 days by CCK8 assay
[18] = AUC in CD-1 mouse at 2 mg/kg, ip measured up to 24 hrs by LC-MS/MS; type: ADME, organism-based; set-up: route intraperitoneal, dose 2 mg/kg, time <=24; settings: in vivo
How it was run: as §2

[19] = biological target: Histone-lysine N-methyltransferase 2A (Homo sapiens, UniProt Q03164); experiment: Inhibition of MLLI (unknown origin) using SAM as substrate preincubated for 10 mins followed by substrate addition measured after 4 hrs by HTRF method
How it was run: as §1

Sequence of Histone-lysine N-methyltransferase NSD2 (O96028 whole entry, looked up, stated change not applied): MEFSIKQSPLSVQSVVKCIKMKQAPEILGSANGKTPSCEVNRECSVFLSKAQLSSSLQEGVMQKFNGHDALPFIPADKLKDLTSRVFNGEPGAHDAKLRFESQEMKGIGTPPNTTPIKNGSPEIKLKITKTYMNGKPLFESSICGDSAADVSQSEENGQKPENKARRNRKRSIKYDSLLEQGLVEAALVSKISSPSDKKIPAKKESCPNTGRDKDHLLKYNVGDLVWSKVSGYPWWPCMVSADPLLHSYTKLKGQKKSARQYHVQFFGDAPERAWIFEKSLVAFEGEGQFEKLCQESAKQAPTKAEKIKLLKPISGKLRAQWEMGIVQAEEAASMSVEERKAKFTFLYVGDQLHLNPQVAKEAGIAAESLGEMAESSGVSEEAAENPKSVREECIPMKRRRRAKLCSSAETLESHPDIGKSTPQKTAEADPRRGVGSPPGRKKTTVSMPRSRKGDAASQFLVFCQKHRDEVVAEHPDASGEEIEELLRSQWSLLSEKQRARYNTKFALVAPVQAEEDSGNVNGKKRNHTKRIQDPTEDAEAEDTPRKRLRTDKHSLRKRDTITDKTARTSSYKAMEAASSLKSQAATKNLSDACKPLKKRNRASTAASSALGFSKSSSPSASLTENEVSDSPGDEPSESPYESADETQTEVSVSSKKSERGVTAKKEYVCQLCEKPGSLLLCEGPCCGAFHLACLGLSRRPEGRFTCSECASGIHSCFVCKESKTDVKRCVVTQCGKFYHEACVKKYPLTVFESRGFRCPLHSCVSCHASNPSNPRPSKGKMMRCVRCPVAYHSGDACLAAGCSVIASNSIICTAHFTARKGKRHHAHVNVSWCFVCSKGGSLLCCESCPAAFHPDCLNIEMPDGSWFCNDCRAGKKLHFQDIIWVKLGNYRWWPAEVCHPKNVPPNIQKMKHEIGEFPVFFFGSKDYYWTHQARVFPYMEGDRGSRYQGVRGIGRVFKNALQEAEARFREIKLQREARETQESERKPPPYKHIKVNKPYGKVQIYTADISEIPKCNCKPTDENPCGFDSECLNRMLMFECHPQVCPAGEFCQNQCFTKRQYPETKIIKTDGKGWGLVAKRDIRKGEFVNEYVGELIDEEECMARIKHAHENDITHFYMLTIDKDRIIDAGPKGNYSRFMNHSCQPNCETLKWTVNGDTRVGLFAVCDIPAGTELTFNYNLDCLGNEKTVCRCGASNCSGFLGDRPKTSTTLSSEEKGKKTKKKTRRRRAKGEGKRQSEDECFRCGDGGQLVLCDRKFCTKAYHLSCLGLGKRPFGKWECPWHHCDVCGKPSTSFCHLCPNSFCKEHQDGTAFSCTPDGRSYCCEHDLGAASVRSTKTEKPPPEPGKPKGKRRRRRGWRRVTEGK
Sequence of Histone-lysine N-methyltransferase EZH2 (Q15910 whole entry): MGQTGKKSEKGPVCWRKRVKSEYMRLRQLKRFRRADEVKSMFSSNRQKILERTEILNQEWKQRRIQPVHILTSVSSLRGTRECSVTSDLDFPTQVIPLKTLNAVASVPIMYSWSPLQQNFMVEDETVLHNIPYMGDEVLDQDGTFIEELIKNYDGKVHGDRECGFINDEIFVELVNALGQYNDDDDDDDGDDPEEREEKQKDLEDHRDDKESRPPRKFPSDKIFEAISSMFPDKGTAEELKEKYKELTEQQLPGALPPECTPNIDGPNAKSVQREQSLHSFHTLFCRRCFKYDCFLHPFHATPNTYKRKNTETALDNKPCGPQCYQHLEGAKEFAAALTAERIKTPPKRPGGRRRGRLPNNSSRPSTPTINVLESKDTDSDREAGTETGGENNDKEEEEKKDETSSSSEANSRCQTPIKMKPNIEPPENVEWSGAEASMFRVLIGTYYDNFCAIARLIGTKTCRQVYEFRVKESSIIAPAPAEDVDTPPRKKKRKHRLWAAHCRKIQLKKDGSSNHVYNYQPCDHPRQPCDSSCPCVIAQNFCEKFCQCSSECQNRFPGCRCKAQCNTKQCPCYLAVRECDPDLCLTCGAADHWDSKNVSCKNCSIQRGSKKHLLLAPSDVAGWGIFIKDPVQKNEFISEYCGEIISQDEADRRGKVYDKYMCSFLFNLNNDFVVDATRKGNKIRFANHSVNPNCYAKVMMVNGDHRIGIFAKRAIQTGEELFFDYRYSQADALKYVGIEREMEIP
Sequence of Protransforming growth factor alpha (Homo sapiens) (P01135 whole entry): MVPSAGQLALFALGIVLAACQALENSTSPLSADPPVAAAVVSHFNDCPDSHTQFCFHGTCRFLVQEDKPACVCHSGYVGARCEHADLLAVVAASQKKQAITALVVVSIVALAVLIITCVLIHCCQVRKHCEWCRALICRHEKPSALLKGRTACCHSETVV
Sequence of Histone-lysine N-methyltransferase 2B (Q9UMN6 whole entry): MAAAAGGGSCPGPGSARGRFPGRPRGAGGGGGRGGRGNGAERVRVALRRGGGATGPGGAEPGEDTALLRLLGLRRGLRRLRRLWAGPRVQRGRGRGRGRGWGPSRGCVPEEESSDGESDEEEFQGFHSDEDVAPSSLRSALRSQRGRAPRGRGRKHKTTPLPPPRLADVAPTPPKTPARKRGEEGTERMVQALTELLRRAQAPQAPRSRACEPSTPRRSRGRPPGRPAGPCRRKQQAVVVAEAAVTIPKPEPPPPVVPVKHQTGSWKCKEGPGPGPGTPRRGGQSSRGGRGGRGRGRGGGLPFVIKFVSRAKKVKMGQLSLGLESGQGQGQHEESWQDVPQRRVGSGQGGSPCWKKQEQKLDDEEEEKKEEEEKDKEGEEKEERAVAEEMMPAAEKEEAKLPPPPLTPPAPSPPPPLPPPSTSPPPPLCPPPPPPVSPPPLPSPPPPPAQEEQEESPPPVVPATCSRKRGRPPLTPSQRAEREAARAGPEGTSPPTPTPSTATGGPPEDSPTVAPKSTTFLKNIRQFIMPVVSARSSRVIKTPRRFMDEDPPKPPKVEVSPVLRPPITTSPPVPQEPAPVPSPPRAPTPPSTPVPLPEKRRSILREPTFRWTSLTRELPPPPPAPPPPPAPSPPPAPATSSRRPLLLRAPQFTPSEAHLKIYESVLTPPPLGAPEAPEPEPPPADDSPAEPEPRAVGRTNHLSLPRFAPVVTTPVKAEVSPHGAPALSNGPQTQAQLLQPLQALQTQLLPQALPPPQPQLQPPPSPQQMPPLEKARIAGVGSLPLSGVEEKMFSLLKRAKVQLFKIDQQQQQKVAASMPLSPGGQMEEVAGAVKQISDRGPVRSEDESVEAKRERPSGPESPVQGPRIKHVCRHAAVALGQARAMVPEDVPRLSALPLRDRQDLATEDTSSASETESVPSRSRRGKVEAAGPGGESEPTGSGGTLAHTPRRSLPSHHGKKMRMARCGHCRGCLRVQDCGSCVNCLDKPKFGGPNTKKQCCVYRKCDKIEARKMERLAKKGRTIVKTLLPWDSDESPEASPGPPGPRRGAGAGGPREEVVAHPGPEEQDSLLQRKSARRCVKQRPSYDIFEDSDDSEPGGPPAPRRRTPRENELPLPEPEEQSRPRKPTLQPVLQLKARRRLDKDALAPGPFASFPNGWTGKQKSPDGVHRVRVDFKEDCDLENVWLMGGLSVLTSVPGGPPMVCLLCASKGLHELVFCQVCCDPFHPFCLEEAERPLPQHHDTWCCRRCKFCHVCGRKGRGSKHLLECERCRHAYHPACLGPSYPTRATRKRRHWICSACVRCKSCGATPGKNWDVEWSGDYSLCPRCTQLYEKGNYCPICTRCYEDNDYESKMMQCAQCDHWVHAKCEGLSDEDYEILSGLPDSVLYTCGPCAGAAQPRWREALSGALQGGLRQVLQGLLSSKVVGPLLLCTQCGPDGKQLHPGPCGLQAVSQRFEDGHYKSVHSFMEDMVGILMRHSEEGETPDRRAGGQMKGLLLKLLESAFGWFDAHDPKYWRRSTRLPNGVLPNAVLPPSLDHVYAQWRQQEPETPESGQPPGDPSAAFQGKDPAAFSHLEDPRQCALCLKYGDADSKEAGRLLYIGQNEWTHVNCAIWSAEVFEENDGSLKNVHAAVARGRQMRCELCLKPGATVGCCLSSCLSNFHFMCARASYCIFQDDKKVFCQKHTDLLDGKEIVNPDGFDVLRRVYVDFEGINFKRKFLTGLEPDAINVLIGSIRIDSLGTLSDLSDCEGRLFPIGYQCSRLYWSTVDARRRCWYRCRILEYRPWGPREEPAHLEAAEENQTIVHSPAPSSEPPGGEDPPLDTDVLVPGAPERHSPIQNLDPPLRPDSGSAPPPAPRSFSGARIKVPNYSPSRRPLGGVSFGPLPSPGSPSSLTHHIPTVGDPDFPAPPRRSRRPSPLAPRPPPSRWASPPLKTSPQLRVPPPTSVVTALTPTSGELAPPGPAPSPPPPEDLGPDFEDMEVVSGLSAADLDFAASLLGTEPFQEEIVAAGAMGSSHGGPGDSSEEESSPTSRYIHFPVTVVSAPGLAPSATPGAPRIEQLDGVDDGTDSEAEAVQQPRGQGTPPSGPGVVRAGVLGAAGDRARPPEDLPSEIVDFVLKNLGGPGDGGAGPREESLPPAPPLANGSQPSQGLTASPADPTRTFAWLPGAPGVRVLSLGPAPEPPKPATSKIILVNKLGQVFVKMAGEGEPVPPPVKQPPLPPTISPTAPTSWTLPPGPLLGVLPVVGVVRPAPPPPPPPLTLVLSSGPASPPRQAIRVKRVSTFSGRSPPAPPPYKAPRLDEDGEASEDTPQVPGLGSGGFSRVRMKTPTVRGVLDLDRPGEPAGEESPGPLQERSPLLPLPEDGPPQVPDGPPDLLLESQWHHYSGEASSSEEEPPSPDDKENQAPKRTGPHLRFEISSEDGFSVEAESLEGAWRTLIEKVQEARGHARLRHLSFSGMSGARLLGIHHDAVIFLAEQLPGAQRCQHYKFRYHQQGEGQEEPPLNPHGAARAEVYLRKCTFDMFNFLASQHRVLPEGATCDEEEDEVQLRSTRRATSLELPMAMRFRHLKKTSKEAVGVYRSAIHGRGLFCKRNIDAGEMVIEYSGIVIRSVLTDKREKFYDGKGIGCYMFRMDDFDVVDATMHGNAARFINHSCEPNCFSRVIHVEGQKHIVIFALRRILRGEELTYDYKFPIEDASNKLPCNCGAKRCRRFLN

Cl.Nc1cccc2c(S(=O)(=O)NCc3ccccc3)cccc12
Activity (KARPAS-422): Active | IC50 [1]: > 20 µM | Activity (OCI-AML-5): Active | Activity (KMS-11 [2]): Dose-Dependent Effect | Activity (MV4-11 [3]): inactive | Activity (MOLT-4): Active | Activity (WSUDLCL2): Active | inhibition [4]: Active | IC50 (RS4-11 [5]): 0.52 µM | IC50 [6]: > 20 µM | inhibition [7]: Active | Activity (Pfeiffer): Active | MRT [8]: 23.8 min | Activity (Jurkat): Active | viability at 5 µM (RS4-11 [9]): 2.19% | viability at 5 µM (KMS-11 [10]): 58.7% | Activity (RS4-11 [11]): Not toxic | IC50 [12]: 3.1 µM | viability at 10 µM (MV4-11 [13]): 94% | viability at 10 µM (KMS-11 [14]): 50.4% | IC50 [15]: > 20 µM | Activity (OPM-2): Active | viability at 10 µM (RS4-11 [16]): 3.53% | Cmax [17]: 433 ng/mL | Activity (NCI-H929): Active | AUC at 24 h [18]: 150 ng·h/mL | IC50 [19]: > 20 µM
